Measured values as given in ChEMBL document CHEMBL4689842, “EUbOPEN Chemogenomics Library wave 1” (2021).

Experiments:
Format in all cases: toxicity, cell-based
[1] = tested on: HEK-293T; test: Incucyte cell viability with HEK293T; conditions: human, 10 µM, compound concentration 10 uM; note: filed as whole numbers so only -1 and 0 and 1 occur
[2] = tested on: Fibroblast; test: Incucyte cell viability with human fibroblast; conditions: 10 µM, compound concentration 10 uM; note: filed as whole numbers so only -1 and 0 and 1 occur
[3] = tested on: U2OS; test: Incucyte cell viability with U2OS; conditions: human, 10 µM, compound concentration 10 uM; note: filed as whole numbers so only -1 and 0 and 1 occur
[4] = tested on: U2OS; test: Multiplex assay against U2OS; conditions: human
Method in brief: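 Hoechst33342, BioTracker Green Microtubule Cytoskeleton Dye, MitoTracker Red and Annexin V Alexa Fluor 680 were added to live cells at seeding, and imaging on a CQ1 microscope at 37°C and 5% CO2 followed compound addition. Gating by CellPathfinder machine learning separated cells into Hoechst high-intensity objects or normal cells, then normal cells into healthy, pyknosed or fragmented nuclei, then pyknosed cells into mitotic or apoptotic. Per cents of healthy-nucleus cells are reported for the tubulin, mitochondrial-mass and membrane-permeability phenotypes.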

[5] = 0 h, replicate number 1, timepoint 0 hours
[6] = 6 h, replicate number 1, timepoint 6 hours
[7] = 12 h, replicate number 1, timepoint 12 hours
[8] = 18 h, replicate number 1, timepoint 18 hours
[9] = 24 h, replicate number 1, timepoint 24 hours
[10] = 12 h, 1 µM, compound concentration 1 uM, replicate 1
[11] = 12 h, 1 µM, compound concentration 1 uM, replicate 2
[12] = 12 h, 10 µM, compound concentration 10 uM, replicate 1
[13] = 12 h, 10 µM, compound concentration 10 uM, replicate 2
[14] = 24 h, 1 µM, compound concentration 1 uM, replicate 1
[15] = 24 h, 1 µM, compound concentration 1 uM, replicate 2
[16] = 24 h, 10 µM, compound concentration 10 uM, replicate 1
[17] = 24 h, 10 µM, compound concentration 10 uM, replicate 2
[18] = 48 h, 1 µM, compound concentration 1 uM, replicate 1
[19] = 48 h, 1 µM, compound concentration 1 uM, replicate 2
[20] = 48 h, 10 µM, compound concentration 10 uM, replicate 1
[21] = 48 h, 10 µM, compound concentration 10 uM, replicate 2

O=C(O)c1ccc2cc(-c3ccc(O)c(C45CC6CC(CC(C6)C4)C5)c3)ccc2c1 [O-DEMETHYLATED ADAPALENE]
Growth Rate [1, 5]: 1
Growth Rate ([1]; 0 h, replicate number 2, timepoint 0 hours): 0
Growth Rate [1, 6]: 0
Growth Rate [1, 7]: 0
Growth Rate [1, 8]: 0
Growth Rate [1, 9]: 0
Growth Rate [2, 5]: 0
Growth Rate [2, 6]: 0
Growth Rate [2, 7]: 0
Growth Rate ([2]; 12 h, replicate number 2, timepoint 12 hours): 1
Growth Rate [2, 8]: 0
Growth Rate [2, 9]: 0
Growth Rate [3, 5]: 0
Growth Rate [3, 7]: 1
Growth Rate [3, 8]: 1
Growth Rate [3, 9]: 0
Population Apoptotic (%) [4, 10]: 50%
Population Fragmented Nuclei (%) [4, 10]: 21%
Population Healthy Nuclei (%) [4, 10]: 66%
Population Hoechst High Intensity Objects (%) [4, 10]: 11%
Population Membrane Permeable-Phenotype (%) [4, 10]: 13%
Population Mitochondria Different-Phenotype (%) [4, 10]: 12%
Population Mitotic Cells (%) [4, 10]: 50%
Population Normal (%) [4, 10]: 88%
Population Pyknosed Nuclei (%) [4, 10]: 11%
Population Tubulin-Different-Phenotype (%) [4, 10]: 15%
Total Cell Count [4, 10]: 98
Population Apoptotic (%) [4, 11]: 100%
Population Fragmented Nuclei (%) [4, 11]: 8%
Population Healthy Nuclei (%) [4, 11]: 87%
Population Hoechst High Intensity Objects (%) [4, 11]: 9%
Population Membrane Permeable-Phenotype (%) [4, 11]: 6%
Population Mitochondria Different-Phenotype (%) [4, 11]: 16%
Population Mitotic Cells (%) [4, 11]: 0%
Population Normal (%) [4, 11]: 90%
Population Pyknosed Nuclei (%) [4, 11]: 3%
Population Tubulin-Different-Phenotype (%) [4, 11]: 16%
Total Cell Count [4, 11]: 62
Population Apoptotic (%) [4, 12]: 66%
Population Fragmented Nuclei (%) [4, 12]: 9%
Population Healthy Nuclei (%) [4, 12]: 85%
Population Hoechst High Intensity Objects (%) [4, 12]: 6%
Population Membrane Permeable-Phenotype (%) [4, 12]: 4%
Population Mitochondria Different-Phenotype (%) [4, 12]: 15%
Population Mitotic Cells (%) [4, 12]: 33%
Population Normal (%) [4, 12]: 93%
Population Pyknosed Nuclei (%) [4, 12]: 4%
Population Tubulin-Different-Phenotype (%) [4, 12]: 11%
Total Cell Count [4, 12]: 205
Population Apoptotic (%) [4, 13]: 100%
Population Fragmented Nuclei (%) [4, 13]: 11%
Population Healthy Nuclei (%) [4, 13]: 87%
Population Hoechst High Intensity Objects (%) [4, 13]: 2%
Population Membrane Permeable-Phenotype (%) [4, 13]: 1%
Population Mitochondria Different-Phenotype (%) [4, 13]: 16%
Population Mitotic Cells (%) [4, 13]: 0%
Population Normal (%) [4, 13]: 97%
Population Pyknosed Nuclei (%) [4, 13]: 1%
Population Tubulin-Different-Phenotype (%) [4, 13]: 25%
Total Cell Count [4, 13]: 83
Population Apoptotic (%) [4, 14]: 30%
Population Fragmented Nuclei (%) [4, 14]: 15%
Population Healthy Nuclei (%) [4, 14]: 73%
Population Hoechst High Intensity Objects (%) [4, 14]: 11%
Population Membrane Permeable-Phenotype (%) [4, 14]: 10%
Population Mitochondria Different-Phenotype (%) [4, 14]: 13%
Population Mitotic Cells (%) [4, 14]: 70%
Population Normal (%) [4, 14]: 89%
Population Pyknosed Nuclei (%) [4, 14]: 11%
Population Tubulin-Different-Phenotype (%) [4, 14]: 10%
Total Cell Count [4, 14]: 100
Population Apoptotic (%) [4, 15]: 100%
Population Fragmented Nuclei (%) [4, 15]: 7%
Population Healthy Nuclei (%) [4, 15]: 89%
Population Hoechst High Intensity Objects (%) [4, 15]: 6%
Population Membrane Permeable-Phenotype (%) [4, 15]: 6%
Population Mitochondria Different-Phenotype (%) [4, 15]: 30%
Population Mitotic Cells (%) [4, 15]: 0%
Population Normal (%) [4, 15]: 93%
Population Pyknosed Nuclei (%) [4, 15]: 3%
Population Tubulin-Different-Phenotype (%) [4, 15]: 18%
Total Cell Count [4, 15]: 60
Population Apoptotic (%) [4, 16]: 64%
Population Fragmented Nuclei (%) [4, 16]: 15%
Population Healthy Nuclei (%) [4, 16]: 77%
Population Hoechst High Intensity Objects (%) [4, 16]: 5%
Population Membrane Permeable-Phenotype (%) [4, 16]: 4%
Population Mitochondria Different-Phenotype (%) [4, 16]: 20%
Population Mitotic Cells (%) [4, 16]: 35%
Population Normal (%) [4, 16]: 94%
Population Pyknosed Nuclei (%) [4, 16]: 7%
Population Tubulin-Different-Phenotype (%) [4, 16]: 14%
Total Cell Count [4, 16]: 206
Population Apoptotic (%) [4, 17]: 0%
Population Fragmented Nuclei (%) [4, 17]: 14%
Population Healthy Nuclei (%) [4, 17]: 81%
Population Hoechst High Intensity Objects (%) [4, 17]: 7%
Population Membrane Permeable-Phenotype (%) [4, 17]: 7%
Population Mitochondria Different-Phenotype (%) [4, 17]: 26%
Population Mitotic Cells (%) [4, 17]: 100%
Population Normal (%) [4, 17]: 92%
Population Pyknosed Nuclei (%) [4, 17]: 3%
Population Tubulin-Different-Phenotype (%) [4, 17]: 28%
Total Cell Count [4, 17]: 83
Population Apoptotic (%) [4, 18]: 50%
Population Fragmented Nuclei (%) [4, 18]: 16%
Population Healthy Nuclei (%) [4, 18]: 75%
Population Hoechst High Intensity Objects (%) [4, 18]: 7%
Population Membrane Permeable-Phenotype (%) [4, 18]: 7%
Population Mitochondria Different-Phenotype (%) [4, 18]: 31%
Population Mitotic Cells (%) [4, 18]: 50%
Population Normal (%) [4, 18]: 92%
Population Pyknosed Nuclei (%) [4, 18]: 7%
Population Tubulin-Different-Phenotype (%) [4, 18]: 13%
Total Cell Count [4, 18]: 117
Population Apoptotic (%) [4, 19]: 71%
Population Fragmented Nuclei (%) [4, 19]: 9%
Population Healthy Nuclei (%) [4, 19]: 80%
Population Hoechst High Intensity Objects (%) [4, 19]: 2%
Population Membrane Permeable-Phenotype (%) [4, 19]: 10%
Population Mitochondria Different-Phenotype (%) [4, 19]: 42%
Population Mitotic Cells (%) [4, 19]: 28%
Population Normal (%) [4, 19]: 97%
Population Pyknosed Nuclei (%) [4, 19]: 9%
Population Tubulin-Different-Phenotype (%) [4, 19]: 21%
Total Cell Count [4, 19]: 73
Population Apoptotic (%) [4, 20]: 72%
Population Fragmented Nuclei (%) [4, 20]: 33%
Population Healthy Nuclei (%) [4, 20]: 47%
Population Hoechst High Intensity Objects (%) [4, 20]: 9%
Population Membrane Permeable-Phenotype (%) [4, 20]: 0%
Population Mitochondria Different-Phenotype (%) [4, 20]: 34%
Population Mitotic Cells (%) [4, 20]: 27%
Population Normal (%) [4, 20]: 90%
Population Pyknosed Nuclei (%) [4, 20]: 19%
Population Tubulin-Different-Phenotype (%) [4, 20]: 7%
Total Cell Count [4, 20]: 213
Population Apoptotic (%) [4, 21]: 90%
Population Fragmented Nuclei (%) [4, 21]: 14%
Population Healthy Nuclei (%) [4, 21]: 70%
Population Membrane Permeable-Phenotype (%) [4, 21]: 20%
Population Mitochondria Different-Phenotype (%) [4, 21]: 54%
Population Mitotic Cells (%) [4, 21]: 9%
Population Pyknosed Nuclei (%) [4, 21]: 14%
Population Tubulin-Different-Phenotype (%) [4, 21]: 45%
Total Cell Count [4, 21]: 83
